E-selectin induc: E-selectin induction in HUVECs, primary screen, imaging, HUVEC, immunofluorescence imaging, single point. P16581. normalized: neutral wells 0, TNF-alpha wells 100. activation, % at 7.58 µM. 260,000 tested, 0.37% active. AID 686992, 2013;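 active = mean E-selectin-positive cell signal at least 10% of the positive control, reached in at least 60% of replicates, without over 20% cell loss; inconclusive = no rule given, readout overlaps actives, possibly toxicity-flagged; inactive = the rest, including those meeting only one limit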
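assay system = HUVEC, human umbilical vein endothelial cells | input = 3,000 HUVEC seeded per well | medium = EGM-2 growth medium on 0.1% gelatin-coated wells | dosing = one compound dose added by pin transfer | signal = immunofluorescence imaging | read-out basis = % PE-positive cells | control set = TNF-alpha, DMSO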
FN deposition inh: inhibitors of fibronectin matrix deposition, primary screen, AH1F cells, Alexa488-fibronectin fluorescence, plate reader. AH1F fibroblasts, overnight. inhibition, % at 12.6 µM. 350,000 tested, 0.086% active. AID 743247, 2014;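 active = mean inhibition across replicates of 30% or more, regardless of how many single replicates reach that level; inconclusive = mean under 30% yet at least half of replicates reach 30%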
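Material: AH1F fibroblasts assembling fluorescent fibronectin matrix; amount: 10000 AH1F cells/well; medium: DMEM, 2% serum; reagent: Alexa488-fibronectin, 24 nM final in well; dosing: single compound dose, delivered by pin transfer; incubation: 1 h adhesion, overnight exposure; detection: fluorescence after three HBSS washes, excitation 485 nm, emission 525 nm; measure: fibronectin deposition inhibition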
FGF22 binding: binders of human FGF22 protein, primary screen, FGF22 synaptogenesis inhibitor project, biophysical, thermal shift, single point; recombinant FGF22 thermal shift, SYPRO orange fluorescence; percent of sucrose octasulfate shift, DMSO zero; Fibroblast growth factor 22 (Homo sapiens), Q9HCT0; 340,000 tested, 1.5% active; activity (Tm shift, normalised), % at 9.99 µM;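 active = mean Tm shift, scaled 0 neutral to 100 positive control, at about 1.3% or above, every replicate too, limit read from the data; inconclusive = no clear call, values can overlap the other calls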
Target sequence (Q9HCT0 whole entry, looked up): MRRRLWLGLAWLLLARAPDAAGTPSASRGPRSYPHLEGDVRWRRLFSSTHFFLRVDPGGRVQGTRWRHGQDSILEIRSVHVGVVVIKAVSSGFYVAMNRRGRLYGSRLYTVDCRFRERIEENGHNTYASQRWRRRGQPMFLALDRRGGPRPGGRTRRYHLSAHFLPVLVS
SIRT5 block: SIRT5 desuccinylase inhibitors, primary screen, biochemical, fluorescence imaging, single point, set 5. NAD-dependent protein deacylase sirtuin-5, mitochondrial (Homo sapiens), Q9NXA8. Purified SirT5, succinyl-peptide AMC, trypsin-coupled fluorescence. inhibition, % at 15 µM. 330,000 tested, 1.1% active; in the data active = inhibition above about 15%; inconclusive = no clear call, values can overlap the other calls
Target sequence (Q9NXA8 whole entry, looked up): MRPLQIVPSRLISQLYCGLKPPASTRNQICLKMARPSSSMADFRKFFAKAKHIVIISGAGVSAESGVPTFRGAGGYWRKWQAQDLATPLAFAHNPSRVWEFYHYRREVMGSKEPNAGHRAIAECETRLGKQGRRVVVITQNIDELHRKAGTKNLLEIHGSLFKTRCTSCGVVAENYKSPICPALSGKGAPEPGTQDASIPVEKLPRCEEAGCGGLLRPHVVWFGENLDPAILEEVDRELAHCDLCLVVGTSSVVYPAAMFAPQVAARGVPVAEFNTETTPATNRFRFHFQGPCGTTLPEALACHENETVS
rRNA inh HTS: reduced GFP signal of wild-type E. coli, primary screen, bacterial rRNA inhibitor project, GFP/RFP fluorescence, OD600, single point. GFP signal change (wild-type ribosome), % (test concentration not listed). E. coli WT GFP vs humanized-ribosome RFP mutants, 24 h; stronger effect = lower value; DMSO median 0, no signal -100. AID 720706, 2013. 350,000 tested, 1.6% active;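 active = significant combined selectivity score with lowered wild-type GFP, culture density cut under 30%, mutant RFP and density less affected; inactive = any of these conditions unmet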
Statin myotox sup: suppressors of statin myotoxicity in C2C12 myotubes, primary screen, cell-based, single point, plate reader. C2C12 myotubes + simvastatin, ATP luminescence, 48 h; scaled: DMSO 0, geranylgeraniol control 100. rescue of ATP level, % at 7.49 µM. 330,000 tested, 0.78% active;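 active = mean ATP rescue above about 67%, or every replicate alone reaching that limit, limit read from the data, passing the limit was not always enough; inconclusive = no clear call, values can overlap the other calls; inactive = mean under the limit and some replicate under it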;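 note: myotubes were challenged with 10 µM simvastatin during compound exposure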
HepG2 cytotox: cytotoxicity in HepG2 cells, dose response, cytotoxicity control, cell-based, CellTiter-Glo luminescence, cherry-pick, set 4 | shares compounds with rRNA inh HTS | HepG2 viability, ATP luminescence, 72 h | activity change, negative = cytotoxicity, unspecified at 26 µM | 30 tested, under 10 active | AID 743480, 2014;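 active = compounds whose fitted half-maximal signal-loss concentration is at most twice their highest valid dose; inconclusive = flat curve with 30 to 70% signal loss, or poor fit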
AID977621: growth inhibition of wild-type GFP E. coli, dose response, H69 mutant RFP, cherry-pick; E. coli wild-type GFP strain growth, fluorescence, 24 h; activity change, negative = inhibition at 50 µM; 1,900 tested, under 10 active; shares compounds with rRNA inh HTS;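 active = Wild-type ribosome reporter drop at least double the humanized mutant ribosome reporter drop, growth loss under a set limit; inconclusive = no clear call, values can overlap the other calls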;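 note: wild-type GFP and H69 mutant RFP strains grown together 50/50 in each well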
AID977628: E. coli growth inhibition, wild-type GFP versus h24 humanized RFP strain, dose response, h24 mutant RFP vs wild-type GFP, cherry-pick; activity change, negative = inhibition at 50 µM; 1,900 tested, under 10 active; shares compounds with rRNA inh HTS; E. coli WT GFP strain growth, fluorescence, 24 h;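 active = compound lowering the normal-ribosome reporter at least twice as much as the humanized-ribosome reporter, growth loss under a set limit; inconclusive = no clear call, values can overlap the other calls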;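 note: wild-type GFP and h24 humanized RFP strains co-cultured 1 to 1 per well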
Numbers stand for hits; – = inactive; ? = inconclusive; · = no result given. Shown are actives, neighbours in structure and some others; about 4% of the full set was active somewhere.

SMILES | E-selectin induc | FN deposition inh | FGF22 binding | SIRT5 block | rRNA inh HTS | Statin myotox sup | AID977621 | AID977628 | others
Cc1nc2ccccn2c1C(=O)Nc1ccc(Cl)cc1 | – | – | – | – | -18 | · | – | –
COc1ccc(NC(=O)Nc2cccc3c2O[C@H](CN(C)S(=O)(=O)c2ccc(C)cc2)[C@H](C)CN([C@@H](C)CO)C3=O)cc1 | – | · | – | – | -19 | – | · | ?
CNC(=S)SCCOc1ccccc1 | – | – | – | – | – | · | · | ·
Cc1noc(C)c1NC(=O)N(C)C[C@H]1Oc2ccc(NS(C)(=O)=O)cc2C(=O)N([C@@H](C)CO)C[C@H]1C | · | · | – | – | – | – | · | ·
CN(C)S(=O)(=O)c1cccc(NC(=O)c2ccc3c(c2)S(=O)(=O)N=C2CCCCCN23)c1 | – | – | – | – | -20 | – | – | –
Cc1ccc(-c2nnn(CC(=O)N(Cc3ccco3)C(C(=O)NC3CCCC3)c3cccs3)n2)o1 (stereo not given) | · | – | · | · | · | · | · | ·
CCN(C(=O)CSc1nnc(Nc2cccc(C)c2C)s1)C1CCS(=O)(=O)C1 (stereo not given) | – | – | – | – | · | – | · | ·
O=C(Nc1ccc(Br)cc1)c1cccnc1N1CCCCC1 | · | · | – | – | -33.8 | – | – | –
C#Cc1cccc(NC(=O)CSc2nnc(-c3ccc(C(F)(F)F)cn3)o2)c1 | · | – | – | – | – | · | · | ·
COc1ccccc1C(=O)Nc1cccc2cccnc12 | · | – | – | – | -30 | – | – | ·
C[C@@H](NC(=O)C[C@@H]1C[C@H]2c3cc(NC(=O)CC4CC4)ccc3O[C@H]2[C@H](CO)O1)c1ccccc1 | – | – | · | · | – | – | · | ·
COc1ccc(C2C(C(=O)c3cccs3)=C(O)C(=O)N2c2cccc(C)n2)cc1OC (stereo not given) | · | – | – | – | · | · | · | ·
CC(C)N1CC2(CC(c3ccccc3C(F)(F)F)=NO2)CN1C(=O)c1ccco1 (stereo not given) | – | – | – | – | -20.5 | – | · | ?
Cc1occc1C(=O)Nc1ccc2c(c1)CCC2 | · | · | – | – | -12.9 | · | ? | ?
CCNc1nc(N)c(C(=O)C23CC4CC(CC(C4)C2)C3)s1 | · | – | – | – | -23.2 | – | – | –
COc1ccccc1NC(=O)N1[C@@H]2CNC[C@H]1C2c1ccc(-c2ccccc2OC)cc1 (stereo not given in full) | – | – | · | – | – | · | · | ·
COc1ccc(NC(=O)Nc2cccc3c2O[C@@H](CN(C)S(=O)(=O)c2ccc(Cl)cc2)[C@H](C)CN([C@@H](C)CO)C3=O)cc1 | – | · | – | – | – | – | – | ·
CO[C@H]1CN(C)C(=O)c2cc(NC(=O)C3CCCC3)ccc2OC[C@H](C)N(CCC(F)(F)F)C[C@H]1C | – | – | – | – | – | – | · | ·
COC(=O)c1cc(C(=O)Cc2ccccc2)c[nH]1 | – | – | – | – | -22 | · | – | ·
COCC(=O)N1CC2(C1)CN(Cc1cc(F)ccc1F)[C@H](CO)c1[nH]c3cc(OC)ccc3c12 | – | · | – | – | – | · | · | ·
COc1cccc(NC(=O)N(C)C[C@@H]2Oc3cc(-c4ccccc4OC)ccc3S(=O)(=O)N([C@@H](C)CO)C[C@@H]2C)c1 | – | · | – | – | – | – | · | ·
COc1ccc(S(=O)(=O)n2cccc2)cc1 | – | – | – | – | -23 | · | ? | ?
COc1ccccc1-c1noc2ncnc(Nc3ccccc3C)c12 | · | – | – | – | -26.6 | – | – | –
O=C(N/N=C/c1ccc(F)cc1)c1cccc(NC(=O)c2ccc(F)cc2)c1 | · | – | – | – | – | – | · | ·
COc1ccccc1CNC(=O)CSc1ccc(C)cc1 | · | – | – | · | -16 | · | – | ·
SMILES | E-selectin induc | FN deposition inh | FGF22 binding | SIRT5 block | rRNA inh HTS | Statin myotox sup | AID977621 | AID977628 | others
COC(=O)c1sccc1NC(=O)Cn1nnc(-c2ccccc2C)n1 | · | · | – | – | -30 | · | – | ·
Cc1noc(C)c1NC(=O)Nc1ccc2c(c1)CC(=O)N([C@H](C)CO)C[C@H](C)[C@H](CN(C)C(=O)Nc1ccc(C(F)(F)F)cc1)O2 | – | · | – | – | – | – | · | ·
COC(=O)C[C@@H]1C=C[C@@H](NS(=O)(=O)c2ccc(OC)cc2)[C@H](CO)O1 | – | – | – | – | – | – | · | ·
COc1ccc(-n2cc(-c3ccccc3)c3c(N4CCOCC4)ncnc32)cc1 | · | · | – | – | -29 | – | · | ? | HepG2 cytotox=–
Cc1cc(C)nc(N2CCCC(C(=O)Nc3ccc4c(c3)OCO4)C2)n1 (stereo not given) | · | · | · | · | · | – | · | ·
Nc1[nH]n2c(=O)cc(-c3ccccc3)nc2c1N=Nc1ccccc1 | · | · | · | · | · | – | · | ·
Cc1cccc(-c2cc3nc4c(c(N5CCOCC5)n3n2)CCCC4)c1 | · | · | – | – | -32.6 | – | – | ?
COc1ccc(OC)c(NC(=O)c2c3c(nc4ccccc24)CCC3)c1 | · | · | – | – | -21.7 | · | · | ?
C[C@H]1CCCCO[C@@H](CN(C)C(=O)Nc2ccc(F)cc2)[C@@H](C)CN([C@@H](C)CO)C(=O)c2cc(N(C)C)ccc2O1 | – | · | · | · | – | – | · | ·
COC(=O)C(CC#Cc1ccc2c(c1)[C@]1(C(=O)N2)[C@H](c2ccccc2OCCO)N2[C@H](c3ccccc3)[C@H](c3ccccc3)OC(=O)[C@H]2[C@@H]1C(=O)N1CCc2cc(OC)c(OC)cc2C1)C(=O)OC | · | · | – | – | · | · | · | ·
COc1ccccc1-c1ccc2c(c1)[C@H]1[C@H](CCN1C(=O)CN1CCOCC1)[C@H](CO)N2C | – | – | – | – | – | – | · | ·
O=C(Nc1ccccc1F)N[C@H]1CC[C@@H](CCNC(=O)C2CCC2)O[C@@H]1CO | – | · | – | – | – | – | · | ·

Compound activity: PubChem BioAssay, Broad Institute
